# Measured values published in ChEMBL document CHEMBL1143958, “Synthesis of insecticidal fluorinated anthranilic diamides” (Bioorg Med Chem, 2008).
# Key:
# [1] = test system: Aphis gossypii; test: Insecticidal activity against Aphis gossypii glover in cotton/melon plant; assay type: functional, organism-based
# Outline: (§1)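 Combined contact/systemic (CON/SYS) plant assay. Test compound applied to give good foliar and soil coverage, so both contact and soil systemic exposure occur. Aphis gossypii on cotton plants; Myzus persicae on radish plants 12–15 days old, treated the same way. Run in triplicate, rates 3–5× apart where possible. Units dried 1 h, capped, held 6 days at 19–21 °C and 50–70% RH.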
# [2] = test system: Myzus persicae; test: Insecticidal activity against Myzus persicae Sulzer in raddish plant; assay type: functional, organism-based; outline: as §1
# [3] = test system: Aphis gossypii; test: Insecticidal activity against Aphis gossypii glover in cotton plant assessed as mortality at 250 ppm; assay type: functional; outline: as §1
# [4] = test system: Myzus persicae; test: Insecticidal activity against Myzus persicae Sulzer in raddish plant assessed as mortality at 250 ppm; assay type: functional; outline: as §1
# [5] = test system: Myzus persicae; test: Insecticidal activity against Myzus persicae Sulzer in raddish plant assessed as mortality at 50 ppm; assay type: functional; outline: as §1
# [6] = Lipophilicity, log P of the compound; assay type: physicochemical; settings: octanol/water
# Outline: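 Measured by reversed-phase HPLC on a C18 column at 40 °C, 1.0 mL/min. Gradient over 5 min from 99% 5 mM ammonium acetate pH 7 to 99% 5 mM ammonium acetate in acetonitrile. logP read from a calibration curve of retention times for compounds with known shake-flask octanol–water values.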
# [7] = test system: Aphis gossypii; test: Insecticidal activity against Aphis gossypii glover in cotton/melon plant by combined contact/systemic plant assay
# [8] = test system: Aphis gossypii; test: as above; set-up: unit not given here
# [9] = test system: Myzus persicae; test: Insecticidal activity against Myzus persicae Sulzer in raddish plant assessed as mortality at 250 ppm by systemic plant assay; assay type: functional
# Outline: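 Systemic-only (SYS) plant assay on Myzus persicae. Formulated compound applied directly to the soil, avoiding any direct contact with the aphids. Percent mortality recorded at 250 ppm.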
# [10] = test system: Myzus persicae; test: Insecticidal activity against Myzus persicae Sulzer in raddish plant by combined contact/systemic plant assay; set-up: unit not given here
# [11] = test system: Myzus persicae; test: as above; set-up: unit not given here; remark: listed apart in the source
# [12] = test system: Aphis gossypii; test: Insecticidal activity against Aphis gossypii glover in cotton/melon plant assessed as mortality at 2 ppm; assay type: functional; outline: as §1
# [13] = test system: Myzus persicae; test: Insecticidal activity against Myzus persicae Sulzer in raddish plant assessed as mortality at 100 ppm; assay type: functional; outline: as §1
# [14] = test system: Aphis gossypii; test: Insecticidal activity against Aphis gossypii glover in cotton/melon plant assessed as mortality at 100 ppm; assay type: functional; outline: as §1
# [15] = test system: Aphis gossypii; test: Insecticidal activity against Aphis gossypii glover in cotton/melon plant assessed as mortality at 50 ppm; assay type: functional; outline: as §1
Structure (SMILES),EC50 [1],EC50 [2],Activity [3],Activity [4],Activity [5],logP [6],EC50 lower 95% confidence limit [7],EC50 upper 95% confidence limit [8],Activity [9],EC50 lower 95% confidence limit [10],EC50 upper 95% confidence limit [11],Activity [12],Activity [13],Activity [14],Activity [15]
CNC(=O)c1cc(F)cc(F)c1NC(=O)c1cc(F)nn1-c1ncccc1Cl,< 250 ppm,< 250 ppm,70%,100%,80%,,,,,,,,,,
CNC(=O)c1cc(Cl)cc(F)c1NC(=O)c1cc(Br)nn1-c1ncccc1Cl,5.5 ppm,> 300 ppm,,,,2.9,3 ppm,9.5,,,,,,,
CNC(=O)c1cc(F)cc(C)c1NC(=O)c1cc(Br)nn1-c1ncccc1Cl,11.3 ppm,> 300 ppm,,,,,7.2 ppm,18.5,<80%,,,,,,
CNC(=O)c1cc(Cl)cc(Cl)c1NC(=O)c1cc(C(F)(F)F)nn1-c1ncccc1F,9.1 ppm,3.4 ppm,,,,,5.8 ppm,16.3,58%,1.5,7,,,,
CNC(=O)c1cc(Cl)cc(Cl)c1NC(=O)c1cc(Br)nn1-c1ncccc1F,< 2 ppm,1.8 ppm,,,,2.7,,,29%,,,89%,,,
CNC(=O)c1cc(Cl)cc(C)c1NC(=O)c1cc(Br)nn1-c1ncccc1F,3.7 ppm,11.3 ppm,,,,,2 ppm,6.4,29%,8.7,15.2,,,,
CNC(=O)c1cc(F)cc(Cl)c1NC(=O)c1cc(Br)nn1-c1ncccc1Cl,2.5 ppm,7.8 ppm,,,,2.6,1.1 ppm,4.7,2%,4,23.2,,,,
CNC(=O)c1cc(Cl)cc(C)c1NC(=O)c1cc(F)nn1-c1ncccc1Cl,> 100 ppm,> 300 ppm,,,,,,,,,,,,,
CNC(=O)c1cc(F)cc(C)c1NC(=O)c1cc(C(F)(F)F)nn1-c1ncccc1Cl,63.4 ppm,30.8 ppm,,,,,26 ppm,201,8%,6.7,84.3,,,,
CNC(=O)c1cc(Cl)cc(C)c1NC(=O)c1cc(Br)nn1-c1ncccc1Cl [CHLORANTRANILIPROLE],3.1 ppm,12.4 ppm,,,,3,,,12%,,,,,,
CNC(=O)c1cc(F)cc(Cl)c1NC(=O)c1cc(F)nn1-c1ncccc1Cl,< 100 ppm,< 100 ppm,,,,,,,,,,,65%,89%,
CNC(=O)c1cc(F)cc(Cl)c1NC(=O)c1cc(C(F)(F)F)nn1-c1ncccc1Cl,5.5 ppm,9.2 ppm,,,,,4 ppm,8.1,100%,7.2,12.9,,,,
O=[N+]([O-])/N=C1\NCCN1Cc1ccc(Cl)nc1 [IMIDACLOPRID],0.4 ppm,0.3 ppm,,,,,,,,,,,,,
CNC(=O)c1cc(F)cc(F)c1NC(=O)c1cc(Br)nn1-c1ncccc1Cl,< 50 ppm,< 250 ppm,,,,,,,14%,,,,,,85%
CNC(=O)c1cc(Cl)cc(Cl)c1NC(=O)c1cc(F)nn1-c1ncccc1Cl,6.2 ppm,20.6 ppm,,,,2.6,4.4 ppm,8.9,2%,15.9,26.8,,,,
CNC(=O)c1cc(Cl)cc(Cl)c1NC(=O)c1cc(C(F)(F)F)nn1-c1ncccc1Cl,2.1 ppm,3.4 ppm,,,,,1.4 ppm,3.5,74%,2.7,4.6,,,,
CNC(=O)c1cc(Cl)cc(Cl)c1NC(=O)c1cc(Br)nn1-c1ncccc1Cl,1.6 ppm,2.1 ppm,,,,3,0.9 ppm,2.4,22%,1.4,3.2,,,,
